Bioassay records deposited in PubChem BioAssay by Sanford-Burnham Center for Chemical Genomics.
A selection: hits, their analogues and other compounds. The true share with any hit is near 2.4%.
LMPTP inh – blocks human LMPTP phosphatase. recombinant LMPTP-A, OMFP fluorogenic substrate, fluorescence intensity. inhibition, % at 20 µM. 360,000 compounds, 0.22% hits;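 active = compounds that cut the enzyme signal by at least half of the control window in the single-dose screen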
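Test system: LMPTP-A phosphatase enzyme. Amount: LMPTP-A at 0.625 nM final in the reaction. Reagent: OMFP substrate, 400 µM final. Times: 50 min at room temperature. Signal: endpoint fluorescence intensity from OMFP dephosphorylation. Read-out basis: % inhibition. Benchmarks: no-enzyme and uninhibited controls.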
Scp1 inh – blocks human Scp-1 phosphatase activity. inhibition, % at 20 µM. AID 493091. 340,000 compounds, 0.88% hits. Recombinant Scp1, phosphopeptide, malachite green phosphate absorbance;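 active = inhibition above about 50% at 20 µM, limit read from the data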
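Times: enzyme reaction 45 min at room temperature, colour 5 min, stabilisation 30 min. Material: SCP-1 catalytic fragment, aa 76-261. Medium: Acidic Tris acetate buffer with magnesium and detergent. Signal: colorimetric free-phosphate detection, absorbance 630 nm. Read-out basis: % inhibition of SCP-1 phosphate liberation. Reagent: Phosphorylated 17-residue peptide substrate.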
NadD inh – NadD (S. aureus) enzyme inhibition. 360,000 compounds, 0.78% hits. purified NadD enzyme, colorimetric absorbance read-out. inhibition, % at 20 µM; in the data active = inhibition above about 26%
DNMT1 block – blocks human DNA methyltransferase DNMT1. P26358. DNMT1 molecular beacon, Hinp1I cleavage, fluorescence. inhibition (reported as % activation of signal), % at 10 µM. 360,000 compounds, 0.83% hits. AID 588458; in the data active = inhibition above about 50%
SUMO1-SIM PPI – modulators of human SUMO1-mediated protein-protein interactions | SUMO1 binding to a labelled peptide, TR-FRET, 1 h | P63165 | 360,000 compounds, 0.33% hits | inhibition, % at 20 µM | AID 602429; in the data active = inhibition above about 37%
Target sequence (P63165 whole entry, looked up): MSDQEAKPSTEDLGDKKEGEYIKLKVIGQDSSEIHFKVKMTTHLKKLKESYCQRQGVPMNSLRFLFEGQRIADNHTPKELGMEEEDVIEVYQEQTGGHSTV
STEP inh – blocks human striatal-enriched tyrosine phosphatase. 360,000 compounds, 0.25% hits. P54829. inhibition, % at 20 µM. AID 588621. recombinant STEP, OMFP fluorogenic substrate, fluorescence;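 active = inhibition at 20 µM, scaled per plate between control wells, above about 37%, limit read from the data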
Target sequence (P54829 whole entry, looked up): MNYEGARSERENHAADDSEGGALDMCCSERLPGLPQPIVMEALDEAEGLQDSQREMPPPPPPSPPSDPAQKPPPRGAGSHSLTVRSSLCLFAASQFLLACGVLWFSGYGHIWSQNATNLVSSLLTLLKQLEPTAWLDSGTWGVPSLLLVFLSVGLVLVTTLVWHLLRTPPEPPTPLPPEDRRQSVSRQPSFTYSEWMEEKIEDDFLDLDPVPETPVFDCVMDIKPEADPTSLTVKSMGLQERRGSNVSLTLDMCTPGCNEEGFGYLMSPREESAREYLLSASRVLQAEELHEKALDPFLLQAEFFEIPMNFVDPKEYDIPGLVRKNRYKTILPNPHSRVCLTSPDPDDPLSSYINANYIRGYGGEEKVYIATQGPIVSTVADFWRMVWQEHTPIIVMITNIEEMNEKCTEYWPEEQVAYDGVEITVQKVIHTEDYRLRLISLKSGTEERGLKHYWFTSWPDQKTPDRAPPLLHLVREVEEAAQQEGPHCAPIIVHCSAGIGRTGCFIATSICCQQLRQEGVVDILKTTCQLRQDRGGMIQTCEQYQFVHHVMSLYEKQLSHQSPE
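Assay system: isolated STEP enzyme / Timing: 20 min at room temperature, dark / Doses: 20 µM, 1% DMSO / Technique: fluorescence intensity, excitation 480 nm, emission 540 nm / Reagent: fluorogenic phosphatase substrate OMFP at 25 µM final / Measure: percent inhibition scaled to no-enzyme and uninhibited-enzyme controls, plate-pattern corrected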
Large screens that a line does not name were inactive; ! = not active in a repeat.

OC1CCN(Cc2nc(Cc3ccccc3Cl)no2)CC1	SUMO1-SIM PPI 44.5
Cc1ccc(-n2c(C)cc(/C=N/NC(=O)Cn3c4ccccc4c(=O)c4ccccc43)c2C)cc1	NadD inh 37
COCCCNc1c2c3c(cccc3[nH]c1=O)C(=O)c1ccccc1-2	DNMT1 block active
CS(=O)(=O)N1CCC(Oc2ccccc2C(=O)NC2CCOC2)CC1 (stereo not given)	none
CC(=O)Oc1cc(C(=O)OCC(=O)NC23CC4CC(CC(C4)C2)C3)cc(OC(C)=O)c1OC(C)=O	Scp1 inh 70
COc1ccc(CNC[C@H]2O[C@@H](n3ccc(=O)[nH]c3=O)[C@H](O)[C@@H]2O)cc1	none (no result: Scp1 inh)
CN1C(=O)C2(c3ccccc31)c1c(oc3ccccc3c1=O)C(=O)N2CCCO (stereo not given)	none
CC(=O)N(C)c1nnc(-c2ccccn2)s1	none
CS(=O)(=O)N1CCC(Oc2ccccc2C(=O)NC(C2CC2)C2CC2)CC1	SUMO1-SIM PPI 40
Cc1cc(Nc2ccccc2C(=O)O)n(-c2cccc(Cl)c2)n1	SUMO1-SIM PPI 42
CN(C)c1ccc(C(=O)N/N=C/c2cc(Br)cc(Br)c2O)cc1	NadD inh 32
CC(C)c1ccc2[nH]c(O)c(N=NC(=O)c3cccc(S(=O)(=O)Nc4ccccc4Cl)c3)c2c1	NadD inh 38.4
O=C1NN(c2ccc(Cl)c(Cl)c2)C(=O)/C1=C/c1ccc(-c2ccccc2C(=O)O)o1	DNMT1 block 60
COc1cc(C#Cc2c(-c3cncn3C)n(C)c3ccc(-c4cc(OC)c(OC)c(OC)c4)cc23)cc(OC)c1	none
Cc1cc(C)c(S(=O)(=O)/N=C2/C=C(Sc3ncn[nH]3)C(=O)c3ccccc32)cc1C	NadD inh 90, SUMO1-SIM PPI 92
O=C(O)C1C2C=CC(C2)C1C(=O)NCc1cccnc1 (stereo not given)	none
CC[C@@]1(O)C(=O)OCc2c1cc1n(c2=O)Cc2cc3c(N)cccc3nc2-1	Scp1 inh 57
CCOC(=O)[C@]12CCC=C1N(Cc1ccco1)C(=O)[C@H](CC(=O)NCc1ccccc1)C2	none (no result: Scp1 inh, DNMT1 block, STEP inh)
CN(C)c1ccc(/C=N/N=C2/NC(=O)/C(=C/c3ccc([N+](=O)[O-])cc3)S2)cc1	NadD inh 50, DNMT1 block 66
Cc1cc(C)cc(NC(=O)c2ccc(CNc3c(N4CCOCC4)c(=O)c3=O)cc2)c1	SUMO1-SIM PPI 42
O=[N+]([O-])c1ccccc1/C=C/C=N/n1c(-c2ccco2)n[nH]c1=S	none
Cc1cc(N)c2cc(NC(=O)/C=C/c3ccccc3Cl)ccc2n1	DNMT1 block 53, SUMO1-SIM PPI 89
Cc1cc(/C=C2/SC(=S)N(c3cccc(Cl)c3)C2=O)c(C)n1-c1cccnc1	NadD inh 30
COC(=O)c1cccc(N2CCCC2=O)c1	none
Cn1c(=NC(=O)C2CCN(S(=O)(=O)c3cccs3)CC2)sc2ccccc21	SUMO1-SIM PPI 43!
Cc1cc(O)c(C=O)c2c1C(=O)Oc1c(CO)c(O)c3c(c1O2)C(O)OC3=O (stereo not given)	LMPTP inh 57, Scp1 inh 77, NadD inh 34, DNMT1 block 57, SUMO1-SIM PPI 103, STEP inh 46
COc1ccc(NS(=O)(=O)c2cccc(C(=O)NN=Cc3ccc(OC)c(O)c3)c2)cc1	none
COC(=O)C1C2C=CC(C3CC23)C1C(=O)OCC(=O)c1ccccc1 (stereo not given)	SUMO1-SIM PPI 45
CC(C)OC(=O)c1ccc(NC(=O)Cn2c(-c3nonc3N)nc3ccccc32)cc1	SUMO1-SIM PPI 43
CCOC(=O)N=Nc1c2ccccc2c2nc3no[nH]c3nc12	DNMT1 block 50
COCC(=O)Nc1cc(C)cn(Cc2ccccc2Cl)c1=O	none
Cc1cc2ccccc2c(=O)n1CC(=O)NCCC1=CCCCC1	none
CCC(=O)N1CCC(C)(C(=O)NCc2ccc(F)cc2)C1 (stereo not given)	none (no result: Scp1 inh)
Cc1ccc(NC(=O)C2CCN(C(=O)c3cccs3)CC2)c(C)c1	Scp1 inh 99
COc1ccc(-c2coc3c(C)c4oc(=O)c(CC(=O)O)c(C)c4cc23)cc1	none
N#Cc1cn(-c2ccccc2)nc1-c1ccccc1	SUMO1-SIM PPI 45
CCOC(=O)c1ccc(Nc2sc(C(=O)c3cccc([N+](=O)[O-])c3)c(N)c2C#N)cc1	SUMO1-SIM PPI 53
O=C(NC(=O)c1cnccc1C(F)(F)F)Nc1ccccc1	none
CC(=O)Nc1cccc(NC(=O)CSc2nccn2Cc2ccccc2)c1	none
CC1=C(C(=O)N2CCOCC2)CC(CC(=O)NC2CCCCC2)C(=O)N1Cc1ccccc1 (stereo not given)	none (no result: Scp1 inh)
COCC(C)NC(=O)c1nn(Cc2ccccc2)c(=O)c2ccccc12 (stereo not given)	none
CC(C)S(=O)(=O)c1cnc(-c2cccnc2)nc1N	none
N=C1/C(=C\c2ccc(OC(=O)c3ccc(F)cc3)cc2)C(=O)N=C2SC(N3CCCC3)=NN12	NadD inh 51
CN(C)C1CN(Cc2cn(Cc3cccc(C(F)(F)F)c3)nn2)S(=O)(=O)C1 (stereo not given)	none (no result: Scp1 inh, DNMT1 block, STEP inh)
O=C1NC(=Nc2ccccc2)S/C1=C\C=C\c1ccco1	DNMT1 block 93
Cc1ccc(C(=O)Nc2ccc3c(c2)C(=O)NC3=O)cc1	none
CCn1cc(C(=O)O)c(=O)c2cnc(N3CCN(C(=S)NC(=O)c4ccc(OC)cc4)CC3)nc21	LMPTP inh 65
CC(C)CC(N)c1csc(Nc2cnccn2)n1 (stereo not given)	none (no result: Scp1 inh)
COC(=O)COc1ccc(/C=C2/SC(=O)N(CC(=O)N3CCCC3)C2=O)cc1Br	none
CC1CCN(Cc2c(C(=O)N/N=C/c3cc(Cl)ccc3O)nnn2-c2nonc2N)CC1	NadD inh 29.8
CCc1ccc(C(O)c2ncc(-c3ccc4ccccc4c3)[nH]2)cc1 (stereo not given)	DNMT1 block 61 (no result: Scp1 inh)
C/C(=N\NC(=O)c1nnn(-c2nonc2N)c1CN1CCc2ccccc21)c1ccccc1O	NadD inh 41.5
COc1ccc(-c2csc(NC(=S)NC(=O)/C=C/c3ccco3)n2)cc1OC	SUMO1-SIM PPI 58
